Each structure is given as a SMILES string.

The experiment addresses T1, N-acylethanolamine-hydrolyzing acid amidase (Rattus norvegicus, UniProt Q5KTC7).
T1 sequence (Q5KTC7 whole entry): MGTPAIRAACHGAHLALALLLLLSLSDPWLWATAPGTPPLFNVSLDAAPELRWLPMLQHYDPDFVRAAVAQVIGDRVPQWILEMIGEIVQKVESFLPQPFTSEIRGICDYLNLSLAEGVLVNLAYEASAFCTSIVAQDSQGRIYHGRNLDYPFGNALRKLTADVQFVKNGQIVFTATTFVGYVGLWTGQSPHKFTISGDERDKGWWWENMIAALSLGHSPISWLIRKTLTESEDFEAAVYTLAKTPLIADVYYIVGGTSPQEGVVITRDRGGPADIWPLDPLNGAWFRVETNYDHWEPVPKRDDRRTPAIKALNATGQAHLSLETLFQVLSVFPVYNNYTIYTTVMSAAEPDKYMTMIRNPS
Briefly: Inhibition of NAAA in Sprague-Dawley rat lung assessed as inhibition of hydrolysis of 10-cis-heptadecenoylethanolamide by UPLC/MS method. The procedure, abridged: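 Native NAAA enzyme prepared from rat lungs, not a recombinant construct. The substrate, 10-cis-heptadecenoylethanolamide, is an unnatural fatty acid ethanolamide. Inhibition of its hydrolysis was measured, and the median inhibitory concentration (IC50) was reported.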
For orientation: IC50 means the concentration that gives 50% inhibition. Turning to `Cc1ccc(-c2ccc(COC(=O)N[C@H]3C(=O)O[C@H]3C)cc2)cc1`, the IC50 worked out at 24 nM.
Take `C[C@@H]1OC(=O)[C@@H]1NC(=O)OCC#Cc1ccccc1`: the 50% inhibitory concentration (IC50) is 15 nM.
The result for `C[C@@H]1OC(=O)[C@@H]1NC(=O)OCc1ccc(-c2ccc(C(F)(F)F)cc2)cc1` [US9353075, 44] reads 28 nM.

The record behind these values is BindingDB's records for doi:10.1021/jm501455s (Istituto Italiano Di Tecnologia, 2014).
